Experimental data as given in ChEMBL document CHEMBL1138018, “Discovery and SAR of 2-aminothiazole inhibitors of cyclin-dependent kinase 5/p25 as a potential treatment for Alzheimer's disease” (Bioorg Med Chem Lett, 2004).

Assays:
[1] = Ratio of inhibition of cyclin dependant kinase 2-cyclin E to that of cyclin-dependent kinase 5
In short: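 Selectivity is the cdk2/cyclin E IC50 divided by the cdk5/p25 IC50 (k2/k5). Both IC50s came from six-point triplicate dose–response curves in scintillation proximity assays run at the same final ATP concentration.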

[2] = biological target: T1, Cyclin-dependent kinase 2/cyclin E1 (Homo sapiens, UniProt P24941); test: Concentration required for 50% inhibition of cyclin dependant kinase 2-cyclin E was measured by scintillation proximity assay; assay type: protein-complex assay
In short: (§1)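 Kinase activity was read by scintillation proximity assay against cdk5/p25 and cdk2/cyclin E, with the same final ATP concentration in both assays. ATP Km was measured separately for each enzyme. Each IC50 came from a six-point dose–response curve run in triplicate.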

[3] = biological target: Cyclin-dependent kinase 5 (Homo sapiens, UniProt Q00535); test: Concentration required for inhibition of cyclin-dependent kinase 5 was measured by scintillation proximity assay; in short: as §1
Chain of Cyclin-dependent kinase 5 (Q00535 whole entry): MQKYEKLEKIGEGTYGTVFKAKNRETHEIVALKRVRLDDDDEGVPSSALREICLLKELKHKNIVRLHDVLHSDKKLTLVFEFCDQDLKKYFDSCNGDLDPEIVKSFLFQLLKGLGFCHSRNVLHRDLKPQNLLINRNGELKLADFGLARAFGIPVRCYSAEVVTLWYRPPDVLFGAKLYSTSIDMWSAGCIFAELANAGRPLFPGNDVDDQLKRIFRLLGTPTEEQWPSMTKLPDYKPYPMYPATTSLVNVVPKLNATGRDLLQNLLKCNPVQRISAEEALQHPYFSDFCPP

[4] = biological target: T1, Cyclin-dependent kinase 2/cyclin E1; test: Concentration required for inhibition of cyclin dependant kinase 2-cyclin E was measured by scintillation proximity assay; assay type: protein-complex assay; in short: as §1

Row | Compound | Ratio [1] | IC50 [2] [nM] | IC50 [3] [nM] | IC50 [4] [nM]
1 | CC(C)c1cnc(NC(=O)c2ccccc2)s1 | 0.9 | 1020 | 1150 | 
2 | O=C(Nc1ncc(C2CCC2)s1)Nc1cccc2ncccc12 | 3.3 |  | 13 | 43
3 | O=C(Nc1ncc(C2CCC2)s1)Nc1cccc2nn[nH]c12 |  |  | 41 | 106
4 | CC(C)c1cnc(NC(=O)Cc2ccccc2)s1 | 1.5 | 98 | 64 | 
5 | O=C(Cc1ccccc1)Nc1ncc(C2=CCCC2)s1 | 1 |  | 6530 | 6510
6 | CC(C)c1cnc(NC(=O)Oc2ccccc2)s1 | 0.6 | 980 | 1600 | 
7 | O=C(Nc1ncc(C2CCC2)s1)Nc1cccc2cnccc12 | 12 |  | 8 | 96
8 | Cc1nc2ccc(CC(=O)Nc3ncc(C4CCC4)s3)cc2s1 | 1.3 |  | 12 | 16
9 | CC(=O)c1cnc(NC(=O)Cc2ccccc2)s1 | 0.6 |  | 7670 | 4600
10 | O=C(Cc1cccc2cnccc12)Nc1ncc(C2CCC2)s1 | 5.4 |  | 13 | 70
11 | O=C(Cc1ccccc1)Nc1ncc(C2CCCCC2)s1 | 2.6 |  | 390 | 997
12 | O=C(Cc1c[nH]c2ccccc12)Nc1ncc(C2CCC2)s1 | 2.5 |  | 16 | 40
13 | CN(C)c1cnc(NC(=O)Cc2ccccc2)s1 | 1.2 |  | 3990 | 4810
14 | O=C(Nc1ccc2ncccc2c1)Nc1ncc(C2CCC2)s1 | 3.8 |  | 44 | 167
15 | CSc1cnc(NC(=O)Cc2ccccc2)s1 | 1.2 |  | 91 | 105
16 | O=C(Cc1ccc2ncccc2c1)Nc1ncc(C2CCC2)s1 | 2.6 |  | 10 | 26
17 | O=C(Nc1ncc(C2CCC2)s1)Nc1cccc2ccncc12 | 11 |  | 5 | 55

Row | Compound | Ratio [1] | IC50 [2] [nM] | IC50 [3] [nM] | IC50 [4] [nM]
18 | CC(C)c1cnc(NC(=O)Nc2ccccc2)s1 | 2.6 | 265 | 102 | 
19 | O=C(Cn1ccc2ccccc21)Nc1ncc(C2CCC2)s1 | 2.1 |  | 48 | 100
20 | O=C(Cc1ccccc1)Nc1ncc(Br)s1 | 0.5 |  | 900 | 480
21 | O=C(Nc1ccccc1)Nc1ncc(C2CCC2)s1 | 1.6 |  | 183 | 290
22 | CCc1cnc(NC(=O)Cc2ccccc2)s1 | 0.7 | 412 | 621 | 
23 | O=C(Nc1ncc(C2CCC2)s1)Nc1cccc2[nH]nnc12 | 2.6 |  |  | 
24 | CCCCCc1cnc(NC(=O)Cc2ccccc2)s1 | 1.2 |  | 3270 | 4120
25 | CC(C)c1cnc(NC(=O)C(=O)c2ccccc2)s1 | 2.1 | 9770 | 4580 | 
26 | O=C(Cc1ccccc1)Nc1ncc(-c2ccccc2)s1 | 1.3 |  | 1570 | 2000
27 | CC(C)C(=O)Nc1ncc(C(C)C)s1 | 1 |  | 321 | 318
28 | O=C(Nc1ncc(C2CCC2)s1)Nc1cccc2c[nH]nc12 | 3.4 |  | 190 | 650
29 | O=C(Cc1ccccc1)Nc1ncc(C2CCCC2)s1 | 2.4 |  | 64 | 155
30 | O=C(Cc1ccc2[nH]cnc2c1)Nc1ncc(C2CCC2)s1 | 4.7 |  | 7 | 33
31 | Cc1cc2ncn(CC(=O)Nc3ncc(C4CCC4)s3)c2cc1C | 2.2 |  | 13 | 26
32 | O=C(Nc1ccc2cnccc2c1)Nc1ncc(C2CCC2)s1 | 4 |  | 44 | 176
33 | O=C(Cc1ccccc1)Nc1ncc(C2CCC2)s1 | 3 |  | 25 | 74
